Assay results taken from ChEMBL document CHEMBL5303300, “EUbOPEN Chemogenomics Library - Multiplex” (2023).
Where “and” joins values, the source holds several entries; their conditions need not be identical. Equal entries are not always repeated.

System: Fibroblast
Experiment: Multiplex assay against human fibroblast
Type: toxicity, cell-based
Settings: number of replicates 2
Outline: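 With compound added, live cells were imaged on a CQ1 microscope at 37°C and 5% CO2; staining with Hoechst33342, BioTracker Green Microtubule Cytoskeleton Dye, MitoTracker Red and Annexin V Alexa Fluor 680 had been done at seeding. The CellPathfinder machine-learning gating scheme split cells into Hoechst high-intensity objects or normal cells, normal cells into healthy, pyknosed or fragmented nuclei, and pyknosed cells into mitotic or apoptotic. The tubulin, mitochondrial-mass and membrane-permeability phenotypes are per cents of healthy-nucleus cells.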

[1] = 12 h, 1 µM, compound concentration 1 uM
[2] = 12 h, 10 µM, compound concentration 10 uM
[3] = 24 h, 1 µM, compound concentration 1 uM
[4] = 24 h, 10 µM, compound concentration 10 uM
[5] = 48 h, 1 µM, compound concentration 1 uM
[6] = 48 h, 10 µM, compound concentration 10 uM

Cn1cc(-n2cnc3c(NCc4nc5cc(Cl)c(Cl)cc5[nH]4)nc(N4CCOCC4)nc32)cn1
Population Apoptotic (%) [1]: 39% and 65% | Population Healthy Nuclei (%) [1]: 79% and 57% | Population Hoechst High Intensity Objects (%) [1]: 0% and 3% | Population Membrane Permeable-Phenotype (%) [1]: 7% | Population Mitochondria Different-Phenotype (%) [1]: 2% and 3% | Population Mitotic Cells (%) [1]: 60% and 34% | Population Normal (%) [1]: 100% and 96% | Population Pyknosed Nuclei (%) [1]: 15% and 19% | Population Tubulin-Different-Phenotype (%) [1]: 29% and 27% | Total Cell Count [1]: 211 and 225 | Population Apoptotic (%) [2]: 55% and 51% | Population Fragmented Nuclei (%) [2]: 10% and 19% | Population Healthy Nuclei (%) [2]: 59% and 60% | Population Hoechst High Intensity Objects (%) [2]: 0% | Population Membrane Permeable-Phenotype (%) [2]: 25% and 27% | Population Mitochondria Different-Phenotype (%) [2]: 3% and 5% | Population Mitotic Cells (%) [2]: 44% and 48% | Population Normal (%) [2]: 100% | Population Pyknosed Nuclei (%) [2]: 30% and 20% | Population Tubulin-Different-Phenotype (%) [2]: 74% and 81% | Total Cell Count [2]: 147 and 142 | Population Apoptotic (%) [3]: 89% and 85% | Population Fragmented Nuclei (%) [3]: 27% and 14% | Population Healthy Nuclei (%) [3]: 32% and 46% | Population Hoechst High Intensity Objects (%) [3]: 6% and 1% | Population Membrane Permeable-Phenotype (%) [3]: 12% | Population Mitochondria Different-Phenotype (%) [3]: 2% and 1% | Population Mitotic Cells (%) [3]: 10% and 14% | Population Normal (%) [3]: 93% and 98% | Population Pyknosed Nuclei (%) [3]: 40% and 38% | Population Tubulin-Different-Phenotype (%) [3]: 28% and 53% | Total Cell Count [3]: 229 and 205 | Population Apoptotic (%) [4]: 63% and 65% | Population Fragmented Nuclei (%) [4]: 10% and 19% | Population Healthy Nuclei (%) [4]: 62% and 59% | Population Hoechst High Intensity Objects (%) [4]: 0% | Population Membrane Permeable-Phenotype (%) [4]: 14% | Population Mitochondria Different-Phenotype (%) [4]: 6% and 13% | Population Mitotic Cells (%) [4]: 36% and 34% | Population Normal (%) [4]: 99% | Population Pyknosed Nuclei (%) [4]: 27% and 21% | Population Tubulin-Different-Phenotype (%) [4]: 79% and 85% | Total Cell Count [4]: 149 and 148 | Population Apoptotic (%) [5]: 93% and 94% | Population Fragmented Nuclei (%) [5]: 27% and 13% | Population Healthy Nuclei (%) [5]: 12% and 16% | Population Hoechst High Intensity Objects (%) [5]: 5% and 0% | Population Membrane Permeable-Phenotype (%) [5]: 12% and 29% | Population Mitochondria Different-Phenotype (%) [5]: 4% and 3% | Population Mitotic Cells (%) [5]: 6% and 5% | Population Normal (%) [5]: 94% and 99% | Population Pyknosed Nuclei (%) [5]: 60% and 69% | Population Tubulin-Different-Phenotype (%) [5]: 36% and 61% | Total Cell Count [5]: 218 and 190 | Population Apoptotic (%) [6]: 81% and 87% | Population Fragmented Nuclei (%) [6]: 15% and 19% | Population Healthy Nuclei (%) [6]: 35% and 38% | Population Hoechst High Intensity Objects (%) [6]: 1% and 0% | Population Membrane Permeable-Phenotype (%) [6]: 20% and 11% | Population Mitochondria Different-Phenotype (%) [6]: 22% and 19% | Population Mitotic Cells (%) [6]: 18% and 12% | Population Normal (%) [6]: 98% and 100% | Population Pyknosed Nuclei (%) [6]: 49% and 41% | Population Tubulin-Different-Phenotype (%) [6]: 74% and 78% | Total Cell Count [6]: 154 and 134

Cc1cc(NC(=O)c2cccc(NC(=O)/C=C/CN(C)C)c2)ccc1Nc1nccc(-c2cccnc2)n1
Population Apoptotic (%) [1]: 39% and 33% | Population Fragmented Nuclei (%) [1]: 12% and 17% | Population Healthy Nuclei (%) [1]: 63% and 56% | Population Hoechst High Intensity Objects (%) [1]: 0% | Population Membrane Permeable-Phenotype (%) [1]: 9% and 11% | Population Mitochondria Different-Phenotype (%) [1]: 0% and 1% | Population Mitotic Cells (%) [1]: 60% and 66% | Population Normal (%) [1]: 100% | Population Pyknosed Nuclei (%) [1]: 24% and 25% | Population Tubulin-Different-Phenotype (%) [1]: 18% and 11% | Total Cell Count [1]: 190 and 197 | Population Apoptotic (%) [2]: 48% and 33% | Population Fragmented Nuclei (%) [2]: 4% and 10% | Population Healthy Nuclei (%) [2]: 53% and 56% | Population Hoechst High Intensity Objects (%) [2]: 0% | Population Membrane Permeable-Phenotype (%) [2]: 7% and 14% | Population Mitochondria Different-Phenotype (%) [2]: 8% and 2% | Population Mitotic Cells (%) [2]: 51% and 66% | Population Normal (%) [2]: 100% and 99% | Population Pyknosed Nuclei (%) [2]: 41% and 33% | Population Tubulin-Different-Phenotype (%) [2]: 77% and 50% | Total Cell Count [2]: 130 and 219 | Population Apoptotic (%) [3]: 47% and 40% | Population Fragmented Nuclei (%) [3]: 22% and 24% | Population Healthy Nuclei (%) [3]: 54% and 52% | Population Hoechst High Intensity Objects (%) [3]: 0% | Population Membrane Permeable-Phenotype (%) [3]: 5% and 3% | Population Mitochondria Different-Phenotype (%) [3]: 0% and 2% | Population Mitotic Cells (%) [3]: 52% and 59% | Population Normal (%) [3]: 100% | Population Pyknosed Nuclei (%) [3]: 23% | Population Tubulin-Different-Phenotype (%) [3]: 21% and 13% | Total Cell Count [3]: 230 and 222 | Population Apoptotic (%) [4]: 53% and 39% | Population Fragmented Nuclei (%) [4]: 11% | Population Healthy Nuclei (%) [4]: 36% and 51% | Population Hoechst High Intensity Objects (%) [4]: 0% | Population Membrane Permeable-Phenotype (%) [4]: 6% and 7% | Population Mitochondria Different-Phenotype (%) [4]: 18% and 13% | Population Mitotic Cells (%) [4]: 46% and 60% | Population Normal (%) [4]: 99% | Population Pyknosed Nuclei (%) [4]: 51% and 36% | Population Tubulin-Different-Phenotype (%) [4]: 81% and 63% | Total Cell Count [4]: 118 and 221 | Population Apoptotic (%) [5]: 68% and 75% | Population Fragmented Nuclei (%) [5]: 24% and 29% | Population Healthy Nuclei (%) [5]: 62% and 60% | Population Hoechst High Intensity Objects (%) [5]: 0% | Population Membrane Permeable-Phenotype (%) [5]: 6% and 4% | Population Mitochondria Different-Phenotype (%) [5]: 1% and 0% | Population Mitotic Cells (%) [5]: 31% and 25% | Population Normal (%) [5]: 100% and 99% | Population Pyknosed Nuclei (%) [5]: 13% and 10% | Population Tubulin-Different-Phenotype (%) [5]: 23% and 29% | Total Cell Count [5]: 237 and 239 | Population Apoptotic (%) [6]: 82% and 60% | Population Fragmented Nuclei (%) [6]: 14% | Population Healthy Nuclei (%) [6]: 30% and 39% | Population Hoechst High Intensity Objects (%) [6]: 0% | Population Membrane Permeable-Phenotype (%) [6]: 19% and 12% | Population Mitochondria Different-Phenotype (%) [6]: 22% and 15% | Population Mitotic Cells (%) [6]: 17% and 39% | Population Normal (%) [6]: 100% and 99% | Population Pyknosed Nuclei (%) [6]: 54% and 45% | Population Tubulin-Different-Phenotype (%) [6]: 80% and 78% | Total Cell Count [6]: 117 and 218
